According to ChEMBL document CHEMBL5724801, “EUbOPEN Chemogenomics Library - Multiplex” (2024):
Where “and” joins values, the source holds several entries; their conditions need not be identical. Identical values can stand only once.

Test system: HEK-293T
Experiment: Multiplex assay against HEK293T
Type: toxicity, cell-based
Conditions: human
In short: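 Live cells carried four stains from seeding: Hoechst33342, BioTracker Green Microtubule Cytoskeleton Dye, MitoTracker Red and Annexin V Alexa Fluor 680. They were imaged on a CQ1 microscope at 37°C and 5% CO2 after compound addition. Using CellPathfinder machine-learning gating, cells were split into Hoechst high-intensity objects or normal cells, normal cells into healthy, pyknosed or fragmented nuclei, and pyknosed cells into mitotic or apoptotic; tubulin, mitochondrial-mass and membrane-permeability phenotypes are per cents of healthy-nucleus cells.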

[1] = 12 h, 1 µM, compound concentration 1 uM
[2] = 12 h, 10 µM, compound concentration 10 uM
[3] = 24 h, 1 µM, compound concentration 1 uM
[4] = 24 h, 10 µM, compound concentration 10 uM
[5] = 48 h, 1 µM, compound concentration 1 uM
[6] = 48 h, 10 µM, compound concentration 10 uM

SMILES: O=C1[C@H](Cc2ccc(O)cc2)N2C(=O)CCN(C(=O)NCc3ccccc3)[C@H]2CN1Cc1cccc2ccccc12
- Population Apoptotic (%) [1]: 44% and 46%
- Population Fragmented Nuclei (%) [1]: 6% and 7%
- Population Healthy Nuclei (%) [1]: 80% and 78%
- Population Hoechst High Intensity Objects (%) [1]: 6% and 8%
- Population Membrane Permeable-Phenotype (%) [1]: 0%
- Population Mitochondria Different-Phenotype (%) [1]: 54% and 68%
- Population Mitotic Cells (%) [1]: 55% and 53%
- Population Normal (%) [1]: 93% and 91%
- Population Pyknosed Nuclei (%) [1]: 12% and 13%
- Population Tubulin-Different-Phenotype (%) [1]: 46% and 33%
- Total Cell Count [1]: 374 and 259
- Population Apoptotic (%) [2]: 68% and 60%
- Population Fragmented Nuclei (%) [2]: 5%
- Population Healthy Nuclei (%) [2]: 74% and 82%
- Population Hoechst High Intensity Objects (%) [2]: 11% and 14%
- Population Membrane Permeable-Phenotype (%) [2]: 0%
- Population Mitochondria Different-Phenotype (%) [2]: 90% and 93%
- Population Mitotic Cells (%) [2]: 31% and 40%
- Population Normal (%) [2]: 88% and 85%
- Population Pyknosed Nuclei (%) [2]: 20% and 11%
- Population Tubulin-Different-Phenotype (%) [2]: 76% and 67%
- Total Cell Count [2]: 340 and 257
- Population Apoptotic (%) [3]: 23% and 55%
- Population Fragmented Nuclei (%) [3]: 7% and 8%
- Population Healthy Nuclei (%) [3]: 80% and 77%
- Population Hoechst High Intensity Objects (%) [3]: 7% and 8%
- Population Membrane Permeable-Phenotype (%) [3]: 0%
- Population Mitochondria Different-Phenotype (%) [3]: 49% and 47%
- Population Mitotic Cells (%) [3]: 76% and 45%
- Population Normal (%) [3]: 92% and 91%
- Population Pyknosed Nuclei (%) [3]: 11% and 14%
- Population Tubulin-Different-Phenotype (%) [3]: 38% and 24%
- Total Cell Count [3]: 470 and 305
- Population Apoptotic (%) [4]: 68% and 74%
- Population Fragmented Nuclei (%) [4]: 7% and 9%
- Population Healthy Nuclei (%) [4]: 75% and 77%
- Population Hoechst High Intensity Objects (%) [4]: 11% and 14%
- Population Membrane Permeable-Phenotype (%) [4]: 0%
- Population Mitochondria Different-Phenotype (%) [4]: 94% and 95%
- Population Mitotic Cells (%) [4]: 31% and 25%
- Population Normal (%) [4]: 88% and 85%
- Population Pyknosed Nuclei (%) [4]: 16% and 12%
- Population Tubulin-Different-Phenotype (%) [4]: 65% and 70%
- Total Cell Count [4]: 278 and 249
- Population Apoptotic (%) [5]: 30% and 50%
- Population Fragmented Nuclei (%) [5]: 14% and 11%
- Population Healthy Nuclei (%) [5]: 78% and 81%
- Population Hoechst High Intensity Objects (%) [5]: 4% and 3%
- Population Membrane Permeable-Phenotype (%) [5]: 0%
- Population Mitochondria Different-Phenotype (%) [5]: 34% and 29%
- Population Mitotic Cells (%) [5]: 69% and 50%
- Population Normal (%) [5]: 95% and 96%
- Population Pyknosed Nuclei (%) [5]: 6% and 7%
- Population Tubulin-Different-Phenotype (%) [5]: 26% and 19%
- Total Cell Count [5]: 730 and 472
- Population Apoptotic (%) [6]: 71% and 57%
- Population Fragmented Nuclei (%) [6]: 8% and 11%
- Population Healthy Nuclei (%) [6]: 79% and 73%
- Population Hoechst High Intensity Objects (%) [6]: 10% and 20%
- Population Membrane Permeable-Phenotype (%) [6]: 0%
- Population Mitochondria Different-Phenotype (%) [6]: 94% and 88%
- Population Mitotic Cells (%) [6]: 28% and 42%
- Population Normal (%) [6]: 89% and 79%
- Population Pyknosed Nuclei (%) [6]: 11% and 14%
- Population Tubulin-Different-Phenotype (%) [6]: 63% and 72%
- Total Cell Count [6]: 297 and 232

SMILES: O=C1c2c(Br)c(Br)c(Br)c(Br)c2C(=O)N1c1ncc[nH]1
- Population Apoptotic (%) [1]: 13.1% and 15.91%
- Population Fragmented Nuclei (%) [1]: 2.88% and 4.84%
- Population Healthy Nuclei (%) [1]: 55.33% and 24.19%
- Population Hoechst High Intensity Objects (%) [1]: 0%
- Population Membrane Permeable-Phenotype (%) [1]: 0.52% and 0%
- Population Mitochondria Different-Phenotype (%) [1]: 30.21% and 20%
- Population Mitotic Cells (%) [1]: 86.9% and 84.09%
- Population Normal (%) [1]: 100%
- Population Pyknosed Nuclei (%) [1]: 41.79% and 70.97%
- Total Cell Count [1]: 347 and 124
- Population Apoptotic (%) [2]: 11.88% and 18.7%
- Population Fragmented Nuclei (%) [2]: 3.09% and 4.38%
- Population Hoechst High Intensity Objects (%) [2]: 0.28% and 0%
- Population Membrane Permeable-Phenotype (%) [2]: 0.82% and 0%
- Population Mitochondria Different-Phenotype (%) [2]: 30.74% and 20%
- Population Mitotic Cells (%) [2]: 88.12% and 81.3%
- Population Normal (%) [2]: 99.72% and 100%
- Population Pyknosed Nuclei (%) [2]: 28.37% and 76.88%
- Total Cell Count [2]: 357 and 160
- Population Apoptotic (%) [3]: 7.29% and 20.59%
- Population Fragmented Nuclei (%) [3]: 2.82% and 1.69%
- Population Healthy Nuclei (%) [3]: 81.23% and 40.68%
- Population Hoechst High Intensity Objects (%) [3]: 0%
- Population Membrane Permeable-Phenotype (%) [3]: 0.41% and 0%
- Population Mitochondria Different-Phenotype (%) [3]: 13.29% and 6.25%
- Population Mitotic Cells (%) [3]: 92.71% and 79.41%
- Population Normal (%) [3]: 100%
- Population Tubulin-Different-Phenotype (%) [3]: 8.59% and 6.25%
- Population Apoptotic (%) [4]: 15.38% and 16.98%
- Population Fragmented Nuclei (%) [4]: 2.6% and 2.87%
- Population Healthy Nuclei (%) [4]: 81.63% and 36.21%
- Population Hoechst High Intensity Objects (%) [4]: 0%
- Population Membrane Permeable-Phenotype (%) [4]: 0.42% and 0%
- Population Mitochondria Different-Phenotype (%) [4]: 15.71% and 7.94%
- Population Mitotic Cells (%) [4]: 84.62% and 83.02%
- Population Normal (%) [4]: 100%
- Population Tubulin-Different-Phenotype (%) [4]: 7.64% and 3.17%
- Population Apoptotic (%) [5]: 5.76% and 12.5%
- Population Fragmented Nuclei (%) [5]: 3.26% and 4.05%
- Population Healthy Nuclei (%) [5]: 88.03% and 68.21%
- Population Hoechst High Intensity Objects (%) [5]: 0% and 2.26%
- Population Membrane Permeable-Phenotype (%) [5]: 3.85% and 1.69%
- Population Mitochondria Different-Phenotype (%) [5]: 10.61% and 18.64%
- Population Mitotic Cells (%) [5]: 94.24% and 87.5%
- Population Normal (%) [5]: 100% and 97.74%
- Population Apoptotic (%) [6]: 13.95% and 14.89%
- Population Fragmented Nuclei (%) [6]: 5.46% and 4.92%
- Population Healthy Nuclei (%) [6]: 88.11% and 79.67%
- Population Hoechst High Intensity Objects (%) [6]: 0% and 0.97%
- Population Membrane Permeable-Phenotype (%) [6]: 6.62% and 4.53%
- Population Mitochondria Different-Phenotype (%) [6]: 10.78% and 11.11%
- Population Mitotic Cells (%) [6]: 86.05% and 85.11%
- Population Normal (%) [6]: 100% and 99.03%
- Population Pyknosed Nuclei (%) [6]: 6.43% and 15.41%
